According to ChEMBL document CHEMBL1125589, “Verapamil analogues with restricted molecular flexibility” (1991):

Key:
[1] = species on record: Cavia porcellus; test: Compound was tested in vitro for chronotropic activity on isolated atria preparations of guinea pig at 10E-6 M concentration; type: functional
Outline: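 Chronotropic effect was measured on spontaneously beating isolated guinea pig right atria, with the test agent at 10^-6 M.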

[2] = species on record: Cavia porcellus; test: Compound was tested in vitro for ionotropic activity on isolated atria preparations of guinea pig at 10E-6 M concentration; type: functional
[3] = species on record: Cavia porcellus; test: Percent inhibition of [Ca2+] induced contraction on K+ depolarized guinea pig aortic strips at […] concentration; type: functional, Aorta
Outline: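 Guinea pig aortic strips were depolarized with K+, and contraction was induced with Ca2+. Percent inhibition of that contraction was measured with the test agent at 5·10^-4 M. Results are given as means ± SEM, n = 5-6.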

[4] = species on record: Cavia porcellus; test: Compound was tested in vitro for ionotropic activity on isolated atria preparations of guinea pig.; type: functional
[5] = species on record: Cavia porcellus; test: Compound was tested in vitro for chronotropic activity on isolated atria preparations of guinea pig.; type: functional

COc1ccc(CCN(C)CCCC(C#N)(c2ccc(OC)c(OC)c2)C(C)C)cc1OC (centres undefined) [VERAPAMIL]
Negative chronotropic activity [1]: 94%
Negative ionotropic activity [2]: 60%
Ca2+ antagonistic activity [3]: 79%

COc1ccc(CCN(C)[C@H]2CC[C@](C#N)(c3ccc(OC)c(OC)c3)CC2)cc1OC
Negative ionotropic activity [4]: 52%
Negative chronotropic activity [5]: 65%
Ca2+ antagonistic activity [3]: 59%

COc1ccc(CCN(C)[C@H]2CC[C@@](C#N)(c3ccc(OC)c(OC)c3)CC2)cc1OC
Negative ionotropic activity [4]: 56%
Negative chronotropic activity [5]: 67%
Ca2+ antagonistic activity [3]: 66%
